The list is not random: actives were taken first. Their share in the collection is about 1.3%.
PME-1 inh: PME-1 inhibitors via competitive probe labeling, primary screen, biochemical, fluorescence polarization, FP-Rh probe, HTS; recombinant PME-1; hit rate 0.53% among 320,000; inhibition, % at 5.9 µM; Protein phosphatase methylesterase 1 (Homo sapiens), Q9Y570;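 active = inhibition above the campaign mean of all compounds plus 3 SD, cut at about 26% in these data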;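 note: competitive labeling of PME-1 active site by serine hydrolase directed probe; 0% = PME-1 with DMSO and 100% = wells lacking PME-1 enzyme; inhibitors block probe labeling so polarization falls and inhibition rises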
RBBP9 inh: human RBBP9 inhibitors, primary screen, biochemical, fluorescence polarization, FP-Rh probe, HTS | recombinant RBBP9 | inhibition, % at 7.94 µM | hit rate 0.2% among 220,000 | AID 1515, 2009;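 active = inhibition above the campaign mean of all tested compounds plus 3 SD, cut at about 14% in these data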;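 note: plate controls were DMSO wells with RBBP9 for no effect and wells lacking RBBP9 protein for full effect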
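Measured by: FP readout at 525/598 nm; material: recombinant human RBBP9; also added: Serine-hydrolase probe FP-Rh, 375 nM pre-mixing; medium: Tris buffer pH 8.0, NaCl, Pluronic; replication: one well per compound; doses: one concentration, 7.94 µM nominal, 0.794% DMSO; timing: preincubation 30 min plus labeling 45 min at 25 °C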
PAD4 FP inh: human PAD4 inhibitors, primary screen, biochemical, fluorescence polarization, 1536-well format | Protein-arginine deiminase type-4 (Homo sapiens), Q9UM07 | recombinant PAD4, RCA probe fluorescence polarization | inhibition, % at 6.36 µM | hit rate 0.41% among 330,000 | AID 485272, 2010;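 active = percent inhibition above a cutoff equal to the mean of all tested compounds plus 3 SD, cut at about 15% in these data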;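 note: 0% = PAD4 with RCA probe and DMSO and 100% = probe without PAD4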
Target sequence (Q9UM07 whole entry, looked up): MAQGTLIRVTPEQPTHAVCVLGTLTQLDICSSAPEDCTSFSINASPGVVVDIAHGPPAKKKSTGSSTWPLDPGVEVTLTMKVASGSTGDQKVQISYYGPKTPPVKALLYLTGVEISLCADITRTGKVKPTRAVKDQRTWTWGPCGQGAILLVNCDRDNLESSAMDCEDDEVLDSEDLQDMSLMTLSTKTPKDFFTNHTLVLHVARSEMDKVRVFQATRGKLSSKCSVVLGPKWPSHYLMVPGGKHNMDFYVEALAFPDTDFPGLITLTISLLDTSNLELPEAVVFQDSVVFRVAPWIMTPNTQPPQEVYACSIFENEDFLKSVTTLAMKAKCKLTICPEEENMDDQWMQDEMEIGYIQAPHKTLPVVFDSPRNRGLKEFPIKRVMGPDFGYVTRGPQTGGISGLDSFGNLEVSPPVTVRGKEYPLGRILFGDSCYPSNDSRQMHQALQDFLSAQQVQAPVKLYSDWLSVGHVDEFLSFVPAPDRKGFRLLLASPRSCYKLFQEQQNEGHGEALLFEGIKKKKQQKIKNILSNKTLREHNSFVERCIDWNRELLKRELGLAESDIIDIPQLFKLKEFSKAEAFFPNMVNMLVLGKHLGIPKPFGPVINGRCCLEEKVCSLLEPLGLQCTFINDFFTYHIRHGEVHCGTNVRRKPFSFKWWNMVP
LYPLA2 inh: LYPLA2 inhibitors, primary screen, counter-screen for PME1 inhibitor project, biochemical, fluorescence polarization, FP-Rh probe ABPP; Acyl-protein thioesterase 2 (Homo sapiens), O95372; recombinant LYPLA2; inhibition, % at 5.9 µM; hit rate 0.38% among 320,000;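 active = inhibition above the screen-wide mean plus 3 SD, limit set per campaign, cut at about 26% in these data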;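 note: 0% = LYPLA2 with DMSO and 100% = wells lacking LYPLA2 enzyme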
Fam108B counter: mouse Fam108B serine hydrolase inhibitors, primary screen, counter-screen for RBBP9 inhibitor project, biochemical, fluorescence polarization | recombinant Fam108B, FP-Rh probe fluorescence polarization | inhibition, % at 9.51 µM | hit rate 0.33% among 300,000 | AID 1947, 2009;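 active = inhibition above the screen mean inhibition plus 3 SD, computed separately per campaign, cut at about 18% in these data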;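 note: inhibitors lower polarization as less probe binds the enzyme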
LYPLA1 inh: LYPLA1 inhibitors, primary screen, counter-screen for PME1 inhibitor project, biochemical, fluorescence polarization, FP-Rh probe ABPP; recombinant LYPLA1; Acyl-protein thioesterase 1 (Homo sapiens), O75608; inhibition, % at 5.9 µM; hit rate 0.16% among 320,000;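 active = inhibition above the mean of all tested compounds plus 3 SD, set per campaign, cut at about 14% in these data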;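 note: inhibitors block serine hydrolase probe labeling of LYPLA1 so polarization falls; 0% = enzyme with DMSO and 100% = wells lacking LYPLA1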
Numbers without * were called inactive; · = no result shown.

SMILES	PME-1 inh	RBBP9 inh	PAD4 FP inh	LYPLA2 inh	Fam108B counter	LYPLA1 inh
NC(=O)CC(NC(=O)c1ccccc1)c1ccc(N2CCN(c3ccccc3)CC2)c([N+](=O)[O-])c1 (configuration not stated)	9.2	·	-3.6	13.8	1.6	-3.9
CCCNC(=O)c1nnsc1Sc1ccc(Cl)cc1	5.2	-5.8	-1.1	15.4	2.4	1.8
COc1ccc(NC(=O)C2CCN(C(=O)c3cccs3)CC2)cc1OC	31.6*	-1.0	1.3	0.7	2.2	1.4
COc1cc(/C=N/NC(=S)Nc2cccc(S(=O)(=O)N(C)C)c2)cc(OC)c1O	29.2*	-2.3	-5.2	5.5	3.6	-2.1
CC(=O)c1c(C)[nH]c(C(=O)COC(=O)Cc2ccccc2F)c1C	·	·	-4.9	·	·	·
O=C(CSc1nnc(SCc2cccc3ccccc23)s1)N/N=C/c1c[nH]c2ccccc12	26.4*	-2.1	3.8	6.8	33.5*	-16.8
O=C(OCc1cccc(Cl)c1)c1cc(S(=O)(=O)N2CCCCC2)ccc1N1CCOCC1	9.0	·	-4.1	-6.5	0.9	-2.4
Cc1ccccc1CN1CCN(CC(=O)NCc2ccccc2)CC1	1.3	·	0.8	-3.3	0.1	-0.3
COc1cc(/C=N/Nc2ccccc2)ccc1O	2.2	·	-0.4	0.4	2.7	1.2
Cc1cnc(C(=O)OCc2ccc(C#N)cc2)cn1	1.0	·	4.5	4.1	-3.9	4.1
Cc1nc2ccc(NS(=O)(=O)c3c(F)cc(F)cc3Br)cc2s1	-2.7	·	-0.3	-4.6	·	-4.1
C=CCN1C(=O)c2ccc(C(=O)NCCc3ccc(OC)c(OC)c3)cc2C1=O	0.6	·	-2.9	11.0	-2.6	1.2
O=C(COc1ccc(Cl)cc1)NCCSCc1ccccc1Cl	1.7	-5.3	0.2	-2.7	0.4	-4.6
N#Cc1c(N)nc2c3c(sc(=N)c2c1N)NC(=O)CC3c1ccccc1 (configuration not stated)	29.2*	-1.0	-1.6	7.2	9.2	1.0
COCCNC(=O)CN(C(=O)CCC(=O)Nc1ccccn1)c1ccccc1F	0.8	4.0	0.4	-2.0	0.1	-0.8
O=C(/C=C/c1cc[n+](CC(=O)c2ccc3cccc4c3c2CC4)cc1)c1ccc2cccc3c2c1CC3	-1.0	-6.4	-5.6	83.3*	7.2	77.7*
Cc1ccc(OC(=O)c2cccc(S(=O)(=O)N3CCN(C)CC3)c2)c(Br)c1	-1.1	·	4.5	-0.1	-1.1	-1.5
Cc1cc(=O)oc2cc(NC(=O)CN3C(=O)NC(C)(c4ccccc4)C3=O)ccc12 (configuration not stated)	-8.5	·	-2.5	-5.0	1.7	-6.8
CC1=CC(=C(C#N)c2nc3ccccc3s2)C=C(C)N1CC1CCCO1 (configuration not stated)	25.8	-6.5	-2.7	8.6	8.8	4.7
O=C(CNC(=O)COc1ccccc1)NCc1cccnc1	5.6	·	3.8	7.0	-2.5	1.9
O=C(O)c1ccc(N=Nc2c(O)[nH]c3cc(Cl)ccc23)cc1	52.9*	-0.1	-4.5	2.4	1.9	5.7
Cc1cc(O)c2c(c1)C(=O)c1cccc(O)c1C2=O	·	-8.3	·	·	·	·
N#Cc1c(N)nc2c3c(sc(=N)c2c1N)NC(=O)CC3c1c(F)cccc1Cl (configuration not stated)	63.5*	5.7	2.3	-2.1	11.9	-7.9
COC(=O)c1ccc(C2Nc3cccc4cccc(c34)N2)cc1	52.3*	0.3	-10.6	-2.6	4.2	-4.9
Cc1cc(C)c(C#N)c(SCc2nc3ccccc3[nH]2)n1	28.8*	-5.3	-1.1	7.6	0.9	5.2
SMILES	PME-1 inh	RBBP9 inh	PAD4 FP inh	LYPLA2 inh	Fam108B counter	LYPLA1 inh
Cc1[nH]c2ccccc2c1CCNC(=O)c1ccc2c(c1[N+](=O)[O-])C(=O)c1ccccc1C2=O	30.1*	-8.8	-25.2	3.9	17.9	-7.2
C(=N\Nc1nc2ccccc2[nH]1)/c1cccc2cccnc12	51.5*	8.0	0.4	-5.7	7.3	0.2
O=c1c2c([N+](=O)[O-])cc([N+](=O)[O-])cc2sn1-c1ccc(Br)cc1	6.0	16.7*	-9.7	8.6	6.0	-1.8
CC(C)(C)OC(=O)C[C@H]1C/C=C\C[C@@H](CC(=O)N(CCO)Cc2ccccc2)C(=O)N[C@H](Cc2ccccc2)COC1=O	·	·	6.0	·	·	·
Cn1c(=O)c2c(nc(N/N=C/c3ccc(OC(=O)c4ccco4)cc3)n2Cc2ccccc2Cl)n(C)c1=O	-5.5	-11.0	-3.3	6.0	-2.4	-1.9
Cc1cc(C)c(C#N)c(SCc2c(F)cccc2[N+](=O)[O-])n1	-1.6	-6.9	1.4	34.3*	4.4	3.5
CCc1nc(Nc2ccc3c(c2)OCO3)c2oc3ccccc3c2n1	31.5*	3.3	-2.5	8.0	3.3	5.3
CC1=NN(c2ccccc2)C(=O)/C1=C/c1cc2cc(C)ccc2nc1N1CCCCC1	14.7	-3.9	20.5*	2.7	6.5	1.4
COc1cc(C2Nc3cccc4cccc(c34)N2)cc(OC)c1O	48.4*	-5.2	1.9	9.7	40.5*	-14.5
O=C(CSc1ccccc1)N1CCN(c2ccc(F)cc2)CC1	-3.8	·	1.2	0.7	1.7	-0.3
CCc1nc(Nc2ccncc2)c2oc3ccccc3c2n1	0.6	-9.0	0.1	3.6	0.2	-1.6
CNC(=O)COc1ncnc2sc(C)c(C)c12	-2.1	-3.6	-2.7	0.4	-0.7	5.0
CCn1c(/C=C/c2c[nH]c3ccccc23)nc2ccccc2c1=O	43.8*	-3.7	-0.1	-4.0	3.4	-2.8
CCN(c1ccccc1)S(=O)(=O)c1ccc(OC)c(NC(=O)CNCCc2ccccc2)c1	28.2*	-7.8	-2.7	2.8	-2.9	-1.9
CCCSc1nc2c(cnn2-c2ccccc2)c(=O)n1N	-3.1	2.4	-2.2	0.1	-4.8	2.8
CC1Oc2ccccc2C=C1/C=N/Nc1ccc(C(=O)O)cc1 (configuration not stated)	33.6*	-2.4	-2.5	2.7	0.1	7.0
COc1ccc(CCNC(=O)CCOc2ccc(C)cc2)cc1OC	3.4	·	7.0	1.8	4.2	2.3
CCn1c(=O)c2cc(C(=O)NCCOC)sc2c2ccccc21	-2.6	·	3.8	2.1	-0.1	1.1
CCOc1ccc(NC(=O)Nc2ccc3c(c2)N(C)C(=O)CS3)cc1	32.7*	-8.9	-2.8	-4.0	-1.1	-5.0
CCOc1ccc(CCNC(=O)CN2C(=O)NC(CCSC)C2=O)cc1OCC (configuration not stated)	1.3	2.2	-2.5	-0.1	-0.1	3.9
